Source: ChEMBL document CHEMBL2010675, “Discovery of GS-9451: an acid inhibitor of the hepatitis C virus NS3/4A protease” (Bioorg Med Chem Lett, 2012)
In brackets after ≈: the same amount, converted by molar mass. One block for each molecule: values may come before it.

Tests used:
[1] = Thermodynamic solubility of the compound at pH 7.3; assay type: physicochemical; conditions: buffer, read-out: Therm_solubility
[2] = Clearance in dog at 1 mg/kg, iv and 4 mg/kg, po; assay type: ADME, organism-based, Canis lupus familiaris; conditions: in vivo
Outline: (§1)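 Dosed at 1.0 mg/kg iv and 4.0 mg/kg po; plasma drug levels followed to derive iv t1/2, oral AUC, clearance, Vdss and oral bioavailability (F).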

[3] = Volume of distribution at steady state in dog at 1 mg/kg, iv and 4 mg/kg, po; assay type: ADME, organism-based, Canis lupus familiaris; conditions: in vivo, read-out: Vdss; outline: as §1
[4] = Thermodynamic solubility of the compound at pH 2.2; assay type: physicochemical; conditions: buffer; for solubility thermodynamic: read-out: Therm_solubility
[5] = Permeability from basolateral to apical side in human Caco2 cells; assay type: ADME, cell-based; conditions: Caco-2, read-out: permeability
[6] = tested on: Canis familiaris; assay: AUC in dog at 4 mg/kg, po; assay type: ADME, organism-based, Canis lupus familiaris, Plasma; parameters: dose 4 mg/kg, route oral; conditions: in vivo; outline: as §1
[7] = Oral bioavailability in dog at 4 mg/kg; assay type: ADME, organism-based, Canis lupus familiaris; conditions: in vivo; outline: as §1
[8] = Permeability from apical to basolateral side in human Caco2 cells; assay type: ADME, cell-based; conditions: Caco-2, read-out: permeability
[9] = tested on: Hepatitis C virus; assay: Inhibition of Hepatitis C virus genotype 1b NS3/4A protease; parameters: species or system Hepatitis C virus subtype 1b
[10] = tested on: Hepatitis C virus; assay: Antiviral activity against Hepatitis C virus genotype 1b infected in human Huh cells by luciferase reporter gene based replicon assay; assay type: functional, organism-based, Hepacivirus hominis
Outline: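 EC50 from a cell-based assay in Huh-luc cells carrying a subgenomic HCV genotype 1b replicon, with luciferase reporter read-out.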

[11] = Half life in dog at 1 mg/kg, iv; assay type: ADME, organism-based, Canis lupus familiaris; parameters: dose 1 mg/kg, route intravenous; conditions: in vivo; outline: as §1
[12] = Inhibition of p-glycoprotein
[13] = biological target: Multidrug resistance-associated protein 1 (Homo sapiens, UniProt P33527); assay: Inhibition of MRP1
Chain of Multidrug resistance-associated protein 1 (P33527 whole entry): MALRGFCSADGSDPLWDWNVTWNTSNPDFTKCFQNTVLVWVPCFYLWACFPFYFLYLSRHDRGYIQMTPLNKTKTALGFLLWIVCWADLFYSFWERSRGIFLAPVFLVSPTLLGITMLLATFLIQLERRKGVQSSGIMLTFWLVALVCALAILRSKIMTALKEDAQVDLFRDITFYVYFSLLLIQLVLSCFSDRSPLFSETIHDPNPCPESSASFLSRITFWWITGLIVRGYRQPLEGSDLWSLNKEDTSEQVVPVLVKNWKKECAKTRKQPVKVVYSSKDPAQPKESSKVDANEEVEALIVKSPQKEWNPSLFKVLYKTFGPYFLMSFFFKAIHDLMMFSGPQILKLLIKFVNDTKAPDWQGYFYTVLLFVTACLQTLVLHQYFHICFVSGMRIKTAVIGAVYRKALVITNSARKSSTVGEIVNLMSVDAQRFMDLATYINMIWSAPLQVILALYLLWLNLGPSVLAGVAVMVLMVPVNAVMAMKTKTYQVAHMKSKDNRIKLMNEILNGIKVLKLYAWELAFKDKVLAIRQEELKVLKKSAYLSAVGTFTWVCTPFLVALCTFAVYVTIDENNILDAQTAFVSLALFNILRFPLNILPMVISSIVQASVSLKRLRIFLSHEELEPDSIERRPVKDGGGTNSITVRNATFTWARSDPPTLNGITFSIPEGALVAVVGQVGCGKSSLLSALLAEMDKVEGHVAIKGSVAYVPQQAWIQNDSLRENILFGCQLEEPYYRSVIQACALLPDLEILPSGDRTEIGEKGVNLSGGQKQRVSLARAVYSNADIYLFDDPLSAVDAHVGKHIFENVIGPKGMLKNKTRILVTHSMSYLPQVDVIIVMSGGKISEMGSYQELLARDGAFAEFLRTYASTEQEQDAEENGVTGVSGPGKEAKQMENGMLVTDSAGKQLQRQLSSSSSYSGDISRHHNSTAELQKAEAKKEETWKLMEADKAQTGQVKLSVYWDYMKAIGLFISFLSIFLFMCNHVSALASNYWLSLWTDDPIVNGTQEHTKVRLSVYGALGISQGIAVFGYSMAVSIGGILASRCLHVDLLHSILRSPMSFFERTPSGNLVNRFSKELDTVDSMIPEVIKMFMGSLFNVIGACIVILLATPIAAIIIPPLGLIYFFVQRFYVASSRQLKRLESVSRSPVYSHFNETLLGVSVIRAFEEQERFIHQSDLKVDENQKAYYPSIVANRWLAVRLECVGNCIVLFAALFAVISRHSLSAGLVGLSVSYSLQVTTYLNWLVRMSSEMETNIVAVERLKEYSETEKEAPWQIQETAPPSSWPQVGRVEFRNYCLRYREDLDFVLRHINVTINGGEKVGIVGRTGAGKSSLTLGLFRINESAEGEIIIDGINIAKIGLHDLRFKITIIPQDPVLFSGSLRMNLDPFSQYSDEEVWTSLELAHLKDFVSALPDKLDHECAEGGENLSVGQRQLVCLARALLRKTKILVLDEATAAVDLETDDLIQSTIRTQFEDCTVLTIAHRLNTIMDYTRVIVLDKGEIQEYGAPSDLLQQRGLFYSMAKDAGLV

[14] = Volume of distribution at steady state in rat at 1 mg/kg, iv and 4 mg/kg, po; assay type: ADME, organism-based; conditions: in vivo, read-out: Vdss
[15] = biological target: ATP-binding cassette sub-family C member 2 (Homo sapiens, UniProt Q92887); assay: Inhibition of MRP2
Chain of ATP-binding cassette sub-family C member 2 (Q92887 whole entry): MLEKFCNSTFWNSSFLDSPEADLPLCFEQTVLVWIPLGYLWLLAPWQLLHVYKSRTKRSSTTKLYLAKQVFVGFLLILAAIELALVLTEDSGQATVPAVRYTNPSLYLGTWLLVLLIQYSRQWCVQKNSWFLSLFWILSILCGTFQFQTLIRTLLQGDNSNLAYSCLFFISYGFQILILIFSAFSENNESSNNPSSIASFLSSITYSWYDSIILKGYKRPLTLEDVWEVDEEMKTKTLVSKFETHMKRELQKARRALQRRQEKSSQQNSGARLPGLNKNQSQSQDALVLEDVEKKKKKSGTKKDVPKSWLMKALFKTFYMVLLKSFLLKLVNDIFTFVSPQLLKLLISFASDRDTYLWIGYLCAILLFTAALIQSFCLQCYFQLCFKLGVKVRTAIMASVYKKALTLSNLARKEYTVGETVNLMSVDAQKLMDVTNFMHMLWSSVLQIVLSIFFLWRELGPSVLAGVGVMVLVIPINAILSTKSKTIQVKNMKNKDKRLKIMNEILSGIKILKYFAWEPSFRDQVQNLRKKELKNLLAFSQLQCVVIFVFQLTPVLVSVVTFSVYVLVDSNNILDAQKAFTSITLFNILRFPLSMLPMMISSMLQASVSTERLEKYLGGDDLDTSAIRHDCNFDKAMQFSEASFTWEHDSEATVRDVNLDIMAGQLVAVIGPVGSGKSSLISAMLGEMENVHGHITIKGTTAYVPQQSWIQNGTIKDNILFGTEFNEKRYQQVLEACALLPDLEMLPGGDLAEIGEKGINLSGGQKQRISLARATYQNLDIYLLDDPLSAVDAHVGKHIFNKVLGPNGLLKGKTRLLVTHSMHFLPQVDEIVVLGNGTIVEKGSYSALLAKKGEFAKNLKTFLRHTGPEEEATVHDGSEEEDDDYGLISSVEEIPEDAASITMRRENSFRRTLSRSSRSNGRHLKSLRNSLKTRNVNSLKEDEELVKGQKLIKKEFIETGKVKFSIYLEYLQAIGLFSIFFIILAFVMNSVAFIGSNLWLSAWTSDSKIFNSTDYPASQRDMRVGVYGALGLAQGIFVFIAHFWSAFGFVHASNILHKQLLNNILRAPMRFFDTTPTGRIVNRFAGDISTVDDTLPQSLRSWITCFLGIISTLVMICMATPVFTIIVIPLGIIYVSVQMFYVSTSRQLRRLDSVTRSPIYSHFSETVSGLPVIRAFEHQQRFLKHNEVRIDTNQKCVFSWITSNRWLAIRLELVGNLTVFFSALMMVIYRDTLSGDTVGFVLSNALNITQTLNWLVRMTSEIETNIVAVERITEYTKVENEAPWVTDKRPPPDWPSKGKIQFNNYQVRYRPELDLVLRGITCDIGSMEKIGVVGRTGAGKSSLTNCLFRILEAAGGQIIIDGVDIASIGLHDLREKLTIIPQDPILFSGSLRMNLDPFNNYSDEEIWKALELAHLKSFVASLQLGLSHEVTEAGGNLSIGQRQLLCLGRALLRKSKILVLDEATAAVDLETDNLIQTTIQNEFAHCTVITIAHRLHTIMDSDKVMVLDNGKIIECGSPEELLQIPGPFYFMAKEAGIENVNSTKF

[16] = Half life in rat at 1 mg/kg, iv; assay type: ADME, organism-based; parameters: dose 1 mg/kg, route intravenous; conditions: in vivo
[17] = tested on: Hepatitis C virus; assay: Antiviral activity against Hepatitis C virus genotype 1a infected in human assessed as log decrease in viral RNA level at 60 mg, po for 3 days; assay type: functional, Hepacivirus hominis, subtype 1a
[18] = Half life in cynomolgus monkey microsomes; assay type: ADME, Macaca fascicularis, Microsome
[19] = Selectivity for hepatitis C virus NS3/4A protease over human leukocyte elastase
[20] = Clearance in rat at 1 mg/kg, iv and 4 mg/kg, po; assay type: ADME, organism-based; conditions: in vivo
[21] = Fraction unbound in human plasma; assay type: ADME, cell-free
[22] = Selectivity for hepatitis C virus NS3/4A protease over human proteinase 3
[23] = Elimination half life in human at 10 to 1000 mg; conditions: in vivo, read-out: beta t1/2 (converted)
[24] = Drug excretion in rat bile at 1 mg/kg, iv; assay type: ADME, organism-based; parameters: dose 1 mg/kg, route intravenous; conditions: read-out: Drug excretion
Outline: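 Bile-duct cannulated rats given drug intravenously; bile collected and the fraction of total dose recovered as parent compound and as glucuronide conjugates measured.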

[25] = Half life in human microsomes; assay type: ADME, Microsome
[26] = biological target: T1, Broad substrate specificity ATP-binding cassette transporter ABCG2 (Homo sapiens, UniProt Q9UNQ0); assay: Inhibition of BCRP; assay type: ADME
T1 sequence (Q9UNQ0 whole entry): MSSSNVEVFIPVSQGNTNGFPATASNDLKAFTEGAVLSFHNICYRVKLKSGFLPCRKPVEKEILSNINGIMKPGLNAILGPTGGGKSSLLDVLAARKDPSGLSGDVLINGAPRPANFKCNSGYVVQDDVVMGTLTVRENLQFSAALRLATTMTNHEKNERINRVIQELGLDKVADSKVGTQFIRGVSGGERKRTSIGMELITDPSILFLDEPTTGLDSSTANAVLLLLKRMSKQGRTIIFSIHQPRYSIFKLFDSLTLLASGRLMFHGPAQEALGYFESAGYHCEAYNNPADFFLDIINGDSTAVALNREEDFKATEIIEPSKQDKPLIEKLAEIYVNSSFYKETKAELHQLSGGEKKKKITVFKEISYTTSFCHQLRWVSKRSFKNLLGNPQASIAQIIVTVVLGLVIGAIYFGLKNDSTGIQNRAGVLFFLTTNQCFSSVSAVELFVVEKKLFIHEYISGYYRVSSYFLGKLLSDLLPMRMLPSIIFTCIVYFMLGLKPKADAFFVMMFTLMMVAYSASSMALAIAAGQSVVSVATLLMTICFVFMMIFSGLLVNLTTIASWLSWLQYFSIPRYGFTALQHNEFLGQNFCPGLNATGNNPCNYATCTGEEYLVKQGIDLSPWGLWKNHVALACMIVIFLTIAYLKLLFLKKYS

[27] = tested on: Cynomolgus monkey; assay: AUC in cynomolgus monkey at 4 mg/kg, po; assay type: ADME, organism-based, Macaca fascicularis, Plasma; parameters: dose 4 mg/kg, route oral; conditions: in vivo; outline: as §1
[28] = Oral bioavailability in rat at 4 mg/kg; assay type: ADME, organism-based; conditions: in vivo
[29] = Volume of distribution at steady state in cynomolgus monkey at 1 mg/kg, iv and 4 mg/kg, po; assay type: ADME, organism-based, Macaca fascicularis; conditions: in vivo, read-out: Vdss; outline: as §1
[30] = biological target: Voltage-gated inwardly rectifying potassium channel KCNH2 (Homo sapiens, UniProt Q12809); assay: Inhibition of human Erg up to 25 uM
Chain of Voltage-gated inwardly rectifying potassium channel KCNH2 (Q12809 whole entry): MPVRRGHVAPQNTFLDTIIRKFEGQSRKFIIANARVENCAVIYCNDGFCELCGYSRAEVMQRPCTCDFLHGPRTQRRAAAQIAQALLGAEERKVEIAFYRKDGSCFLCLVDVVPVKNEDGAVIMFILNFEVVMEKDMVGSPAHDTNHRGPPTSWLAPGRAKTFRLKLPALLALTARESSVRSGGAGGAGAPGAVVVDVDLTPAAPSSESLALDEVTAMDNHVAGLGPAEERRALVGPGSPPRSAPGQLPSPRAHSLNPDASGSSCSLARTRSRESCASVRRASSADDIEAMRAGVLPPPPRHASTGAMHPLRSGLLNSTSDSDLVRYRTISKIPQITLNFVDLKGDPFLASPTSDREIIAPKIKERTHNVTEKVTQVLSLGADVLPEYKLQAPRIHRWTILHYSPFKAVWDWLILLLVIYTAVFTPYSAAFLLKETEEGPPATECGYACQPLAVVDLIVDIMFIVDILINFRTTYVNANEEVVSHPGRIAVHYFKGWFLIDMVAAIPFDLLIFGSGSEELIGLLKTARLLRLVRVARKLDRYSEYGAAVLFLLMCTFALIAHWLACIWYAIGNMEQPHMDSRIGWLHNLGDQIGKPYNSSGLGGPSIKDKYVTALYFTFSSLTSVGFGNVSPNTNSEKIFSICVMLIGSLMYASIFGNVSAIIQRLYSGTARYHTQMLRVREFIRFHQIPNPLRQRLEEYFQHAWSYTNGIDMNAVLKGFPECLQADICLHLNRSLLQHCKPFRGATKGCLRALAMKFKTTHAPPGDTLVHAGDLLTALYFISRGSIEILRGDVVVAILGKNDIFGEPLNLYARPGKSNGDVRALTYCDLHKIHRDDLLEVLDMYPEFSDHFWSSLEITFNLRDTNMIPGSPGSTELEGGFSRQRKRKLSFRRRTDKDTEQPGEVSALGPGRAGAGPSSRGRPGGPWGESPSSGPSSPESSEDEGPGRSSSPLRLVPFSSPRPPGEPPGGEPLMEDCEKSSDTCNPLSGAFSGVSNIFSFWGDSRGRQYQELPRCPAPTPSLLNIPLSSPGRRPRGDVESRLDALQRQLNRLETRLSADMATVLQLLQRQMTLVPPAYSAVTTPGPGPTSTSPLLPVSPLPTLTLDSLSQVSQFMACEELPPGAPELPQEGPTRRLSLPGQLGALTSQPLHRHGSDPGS

[31] = Half life in cynomolgus monkey at 1 mg/kg, iv; assay type: ADME, organism-based, Macaca fascicularis; parameters: dose 1 mg/kg, route intravenous; conditions: in vivo; outline: as §1
[32] = Cmax in rat at 4 mg/kg, po; assay type: ADME, organism-based; parameters: dose 4 mg/kg, route oral; conditions: in vivo
[33] = Half life in rat microsomes; assay type: ADME, Microsome
[34] = Cmax in cynomolgus monkey at 4 mg/kg, po; assay type: ADME, organism-based, Macaca fascicularis; parameters: dose 4 mg/kg, route oral; conditions: in vivo
[35] = Plasma concentration in human at 300 mg after 24 hrs
[36] = tested on: Hepatitis C virus; assay: Antiviral activity against Hepatitis C virus genotype 1a infected in human assessed as log decrease in viral RNA level at 400 mg, po for 3 days; assay type: functional, Hepacivirus hominis, subtype 1a
[37] = Selectivity for hepatitis C virus NS3/4A protease over human cathepsin L
[38] = Selectivity for hepatitis C virus NS3/4A protease over human cathepsin D
[39] = Half life in dog microsomes; assay type: ADME, Canis lupus familiaris, Microsome
[40] = Fraction unbound in dog plasma; assay type: ADME, cell-free, Canis lupus familiaris
[41] = tested on: Rattus norvegicus; assay: AUC in rat at 4 mg/kg, po; assay type: ADME, organism-based, Plasma; parameters: dose 4 mg/kg, route oral; conditions: in vivo
[42] = Cmax in dog at 4 mg/kg, po; assay type: ADME, organism-based, Canis lupus familiaris; parameters: dose 4 mg/kg, route oral; conditions: in vivo
[43] = Inhibition of cytochrome P450 up to 25 uM; assay type: ADME
[44] = Oral bioavailability in cynomolgus monkey at 4 mg/kg; assay type: ADME, organism-based, Macaca fascicularis; conditions: in vivo; outline: as §1
[45] = Clearance in cynomolgus monkey at 1 mg/kg, iv and 4 mg/kg, po; assay type: ADME, organism-based, Macaca fascicularis; conditions: in vivo; outline: as §1
[46] = Fraction unbound in cynomolgus monkey plasma; assay type: ADME, cell-free, Macaca fascicularis
[47] = Fraction unbound in rat plasma; assay type: ADME, cell-free
[48] = tested on: Hepatitis C virus; assay: Antiviral activity against Hepatitis C virus genotype 1a infected in human assessed as log decrease in viral RNA level at 200 mg, po for 3 days; assay type: functional, Hepacivirus hominis, subtype 1a

solubility thermodynamic [1]: 22 µM (≈ 20.6 µg/mL)
clearance [2]: 0.5 mL/min/kg
Vd [3]: 0.21 L/kg
solubility thermodynamic [4]: 1900 µM (≈ 1780 µg/mL)
Papp B→A [5]: 10 ×10⁻⁶ cm/s
AUC [6]: 38.3 µM·h
bioavailability [7]: 24%
Papp A→B [8]: 6.6 ×10⁻⁶ cm/s
IC50 [9]: 4.2 nM
EC50 [10]: 3.2 nM
half-life [11]: 5.8 h
SMILES: CC[C@@H]1C[C@]1(NC(=O)[C@@H]1C[C@@H](Oc2cc(-c3csc(NC(C)C)n3)nc3c(Cl)c(OCCN4CCOCC4(C)C)ccc23)CN1C(=O)[C@@H](NC(=O)O[C@@H]1C[C@@H]2C[C@@H]2C1)C(C)(C)C)C(=O)O

IC50 [12]: 34000 nM
inhibition (INH) [12]: Dose-dependent effect
IC50 [13]: 14900 nM
inhibition (INH) [13]: Dose-dependent effect
Vd [14]: 2.3 L/kg
solubility thermodynamic [1]: 38 µM (≈ 34.6 µg/mL)
IC50 [15]: 12000 nM
inhibition (INH) [15]: Dose-dependent effect
half-life [16]: 0.62 h
half-life [18]: 1.32 h
Selectivity ratio [19]: > 50000
clearance [20]: 73.3 mL/min/kg
fraction unbound [21]: 0.026
Selectivity ratio [22]: > 50000
clearance [2]: 4.33 mL/min/kg
Vd [3]: 1.15 L/kg
half-life [23]: 12 h
dose excreted [24]: 45%
solubility thermodynamic [4]: 790 µM (≈ 719 µg/mL)
half-life [25]: > 6.58 h
IC50 [26]: 1400 nM
AUC [27]: 13.1 µM·h
Papp B→A [5]: 8.2 ×10⁻⁶ cm/s
bioavailability [28]: 62%
Vd [29]: 0.76 L/kg
AUC [6]: 21.8 µM·h
half-life [31]: 3.9 h
Cmax [32]: 576 nM
half-life [33]: > 6.58 h
Cmax [34]: 3470 nM
concentration at 24 h [35]: 400 nM
bioavailability [7]: 142%
Selectivity ratio [37]: > 50000
Selectivity ratio [38]: > 50000
half-life [39]: > 6.58 h
Papp A→B [8]: 0.8 ×10⁻⁶ cm/s
fraction unbound [40]: 0.026
AUC [41]: 1.41 µM·h
Cmax [42]: 3940 nM
inhibition (INH) [43]: Not Active
bioavailability [44]: 49%
clearance [45]: 4.83 mL/min/kg
IC50 [9]: 3.2 nM
fraction unbound [46]: 0.016
fraction unbound [47]: 0.011
EC50 [10]: 2 nM
half-life [11]: 4.2 h
SMILES: CC[C@@H]1C[C@]1(NC(=O)[C@@H]1C[C@@H](Oc2cc(-c3csc(NC(C)C)n3)nc3c(Cl)c(OCCN4CCOCC4)ccc23)CN1C(=O)[C@@H](NC(=O)O[C@@H]1C[C@@H]2C[C@@H]2C1)C(C)(C)C)C(=O)O [VEDROPREVIR]
Activity [17]: 0.88 log10IU/ml
inhibition (INH) [30]: Not Active
Activity [36]: 3.6 log10IU/ml
Activity [48]: 3.2 log10IU/ml

solubility thermodynamic [1]: 9 µM (≈ 7.63 µg/mL)
solubility thermodynamic [4]: < 6 µM
Papp B→A [5]: 49 ×10⁻⁶ cm/s
Papp A→B [8]: 6.8 ×10⁻⁶ cm/s
IC50 [9]: 5 nM
EC50 [10]: 115 nM
SMILES: CC[C@@H]1C[C@]1(NC(=O)[C@@H]1C[C@@H](Oc2cc(-c3csc(NC(C)C)n3)nc3c(Cl)c(OC)ccc23)CN1C(=O)[C@@H](NC(=O)O[C@@H]1C[C@@H]2[C@H](C1)C2(F)F)C(C)(C)C)C(=O)O

solubility thermodynamic [1]: 72 µM (≈ 58.4 µg/mL)
Therm_solubility [4]: Insoluble(BLD)
Papp B→A [5]: 25 ×10⁻⁶ cm/s
Papp A→B [8]: 7.3 ×10⁻⁶ cm/s
IC50 [9]: 1.4 nM
EC50 [10]: 9 nM
SMILES: CC[C@@H]1C[C@]1(NC(=O)[C@@H]1C[C@@H](Oc2cc(-c3csc(NC(C)C)n3)nc3c(Cl)c(OC)ccc23)CN1C(=O)[C@@H](NC(=O)O[C@@H]1C[C@@H]2C[C@@H]2C1)C(C)(C)C)C(=O)O
